In ChEMBL document CHEMBL5532704, “Exploiting thiol-functionalized benzosiloxaboroles for achieving diverse substitution patterns - synthesis, characterization and biological evaluation of promising antibacterial agents” (RSC Med Chem, 2024):

How the values were obtained:
Bacillus subtilis = experiment: Antibacterial activity against Bacillus subtilis ATCC 6633 assessed as diameter of inhibition zone by CLSI based disc-diffusion method; type: functional
Outline: (§1)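 Strains were stored at −80 °C, then subcultured twice on tryptic soy agar for 24–48 h at 30 °C before the disc-diffusion test. The result was recorded as the inhibition-zone diameter.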

Enterococcus faecalis = experiment: Antibacterial activity against Enterococcus faecalis ATCC 29212 assessed as diameter of inhibition zone by CLSI based disc-diffusion method; type: functional; outline: as §1
[1] = system: Staphylococcus epidermidis; experiment: Antibacterial activity against Staphylococcus epidermidis ATCC 12228 assessed as diameter of inhibition zone by CLSI based disc-diffusion method; type: functional; outline: as §1
Enterococcus faecium = experiment: Antibacterial activity against Enterococcus faecium ATCC 6057 assessed as diameter of inhibition zone by CLSI based disc-diffusion method; type: functional; outline: as §1
Staphylococcus aureus = experiment: Antibacterial activity against methicillin-resistant Staphylococcus aureus ATCC 43300 assessed as diameter of inhibition zone by CLSI based disc-diffusion method; type: functional
Outline: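 Disc-diffusion on standard strain subcultured twice on tryptic soy agar (24–48 h, 30 °C) after storage at −80 °C; inhibition zone diameter read; linezolid disc (0.03 mg) as reference.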

Candida albicans = experiment: Antifungal activity against Candida albicans ATCC 90028 assessed as fungal growth inhibition by broth-microdilution method; type: functional
Outline: (§2)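 Yeasts were stored at −80 °C and subcultured twice on Sabouraud dextrose agar (24–48 h, 30 °C) to confirm viability. Growth inhibition was then measured as MIC by broth microdilution.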

Pichia kudriavzevii = experiment: Antifungal activity against Candida krusei ATCC 6258 assessed as fungal growth inhibition by broth-microdilution method; type: functional; outline: as §2
Candida parapsilosis = experiment: Antifungal activity against Candida parapsilosis ATCC 22019 assessed as fungal growth inhibition by broth-microdilution method; type: functional; conditions: Lodderomyces parapsilosis; outline: as §2
Candida tropicalis [2] = experiment: Antifungal activity against Candida tropicalis ATCC 750 assessed as fungal growth inhibition by broth-microdilution method; type: functional; outline: as §2
Candida tropicalis [3] = experiment: Antifungal activity against Candida tropicalis IBA 171 assessed as fungal growth inhibition by broth-microdilution method; type: functional; outline: as §2
[4] = system: Meyerozyma guilliermondii; experiment: Antifungal activity against Candida guilliermondii IBA 155 assessed as fungal growth inhibition by broth-microdilution method; type: functional; outline: as §2
[5] = Selectivity ratio of IC50 for cytotoxicity against human MRC5 cells assessed as inhibition of cell growth to MIC for antibacterial activity against methicillin-resistant Staphylococcus aureus ATCC 43300 assessed as inhibition of microbial growth; type: toxicity, cell-based

C[Si]1(C)OB(O)c2ccc(SCCS(=O)(=O)c3ccccc3)c(F)c21
diameter of the inhibition zone (DIZ) (Bacillus subtilis): 21 mm | diameter of the inhibition zone (DIZ) (Enterococcus faecalis): 15 mm | diameter of the inhibition zone (DIZ) [1]: 22 mm

C[Si]1(C)OB(O)c2cc(F)c(S)c(F)c21
diameter of the inhibition zone (DIZ) (Bacillus subtilis): 22 mm | diameter of the inhibition zone (DIZ) (Enterococcus faecium): 24 mm | diameter of the inhibition zone (DIZ) [1]: 24 mm

C[Si]1(C)OB(O)c2ccc(SCCC(=O)OCCCCCC[n+]3ccccc3)c(F)c21.O=S(=O)([O-])C(F)(F)F
diameter of the inhibition zone (DIZ) (Bacillus subtilis): 19 mm | diameter of the inhibition zone (DIZ) (Enterococcus faecium): 12 mm | diameter of the inhibition zone (DIZ) (Enterococcus faecalis): 12 mm | diameter of the inhibition zone (DIZ) [1]: 21 mm | diameter of the inhibition zone (DIZ) (Staphylococcus aureus): 18 mm

C[Si]1(C)OB(O)c2ccc(SC3CC(=O)N(c4ccc(Br)c(C(F)(F)F)c4)C3=O)c(F)c21 (stereo not drawn)
diameter of the inhibition zone (DIZ) (Enterococcus faecalis): 17 mm | MIC (Candida albicans): > 12.5 µg/mL | MIC (Pichia kudriavzevii): > 12.5 µg/mL | MIC (Candida parapsilosis): > 12.5 µg/mL | MIC (Candida tropicalis [2]): > 12.5 µg/mL | MIC (Candida tropicalis [3]): > 12.5 µg/mL | MIC [4]: > 12.5 µg/mL | selectivity ratio [5]: 5.6

Cc1cc(NC(=O)CCSc2c(F)cc3c(c2F)[Si](C)(C)OB3O)no1
diameter of the inhibition zone (DIZ) (Bacillus subtilis): 17 mm | diameter of the inhibition zone (DIZ) (Enterococcus faecium): 14 mm | diameter of the inhibition zone (DIZ) (Enterococcus faecalis): 12 mm | diameter of the inhibition zone (DIZ) [1]: 13 mm | diameter of the inhibition zone (DIZ) (Staphylococcus aureus): 14 mm

COC(=O)CCSc1ccc2c(c1F)[Si](C)(C)OB2O
diameter of the inhibition zone (DIZ) (Bacillus subtilis): 23 mm | diameter of the inhibition zone (DIZ) [1]: 22 mm | diameter of the inhibition zone (DIZ) (Staphylococcus aureus): 24 mm

CC(=O)NC[C@H]1CN(c2ccc(N3CCOCC3)c(F)c2)C(=O)O1 [LINEZOLID]
diameter of the inhibition zone (DIZ) (Bacillus subtilis): 30 mm | diameter of the inhibition zone (DIZ) (Enterococcus faecium): 14 mm | diameter of the inhibition zone (DIZ) (Enterococcus faecalis): 15 mm | diameter of the inhibition zone (DIZ) [1]: 26 mm

C[Si]1(C)OB(O)c2cc(F)c(SCCC(=O)Nc3cnccn3)c(F)c21
diameter of the inhibition zone (DIZ) (Bacillus subtilis): 19 mm | diameter of the inhibition zone (DIZ) (Enterococcus faecium): 15 mm | diameter of the inhibition zone (DIZ) (Enterococcus faecalis): 13 mm | diameter of the inhibition zone (DIZ) [1]: 22 mm | diameter of the inhibition zone (DIZ) (Staphylococcus aureus): 25 mm

C[Si]1(C)OB(O)c2cc(F)c(SCCC(=O)OCCCCCC[n+]3ccccc3)c(F)c21.O=S(=O)([O-])C(F)(F)F
diameter of the inhibition zone (DIZ) (Staphylococcus aureus): 17 mm

C[Si]1(C)OB(O)c2ccc(S)c(F)c21
diameter of the inhibition zone (DIZ) (Bacillus subtilis): 23 mm | diameter of the inhibition zone (DIZ) (Enterococcus faecium): 18 mm

C[Si]1(C)OB(O)c2cc(F)c(SCCC(N)=O)c(F)c21
diameter of the inhibition zone (DIZ) (Bacillus subtilis): 15 mm | diameter of the inhibition zone (DIZ) (Enterococcus faecium): 12 mm | diameter of the inhibition zone (DIZ) (Enterococcus faecalis): 12 mm | diameter of the inhibition zone (DIZ) [1]: 19 mm

C[Si]1(C)OB(O)c2cc(F)c(SC3CC(=O)N(c4ccc(Br)c(C(F)(F)F)c4)C3=O)c(F)c21 (stereo not drawn)
diameter of the inhibition zone (DIZ) (Enterococcus faecium): 18 mm | diameter of the inhibition zone (DIZ) (Enterococcus faecalis): 18 mm | diameter of the inhibition zone (DIZ) [1]: 18 mm | MIC (Candida albicans): > 12.5 µg/mL | MIC (Pichia kudriavzevii): > 12.5 µg/mL | MIC (Candida parapsilosis): > 12.5 µg/mL | MIC (Candida tropicalis [2]): > 12.5 µg/mL | MIC (Candida tropicalis [3]): > 12.5 µg/mL | MIC [4]: > 12.5 µg/mL | selectivity ratio [5]: 1.5
